In the library only some 2% were active in any assay of this set; here they are far more common.
Diaph act CS = compounds boosting diaphorase resazurin reduction – biochemical, uHTS, resorufin fluorescence, counter-screen for diaphorase-coupled primary assays, primary screen; Diaphorase/resazurin coupled assay, 16 min; hits give high values; 1 = vehicle wells, 0 = NADH-free wells; activation factor at 20 µM; 0.005% of 190,000 active;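 active = diaphorase activity raised at least twofold by the compound at 20 µM; inactive = activation factor below 2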
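Material: Purified diaphorase enzyme from Clostridium kluyveri | Buffer or medium: 50 mM HEPES pH 7.4 with 4.542 mM MgCl2, 0.005% Tween 20 | Times: 16 min enzyme reaction, ambient temperature | Signal: Red resorufin fluorescence at 544/590 nm excitation/emission | Measure: Increased resorufin signal from activators or reducing compounds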
NCF1 inh = p47phox/p22phox peptide binding inhibitors, primary screen, biochemical, uHTS, NADPH oxidase regulatory subunit; Neutrophil cytosol factor 1 (Homo sapiens), P14598; fluorescence polarization, 2 h; inhibition, % at 24.7 µM; 0.53% of 220,000 active;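 note: 0% = p47phox with labelled peptide and 100% = labelled peptide alone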
Hck-Nef inh = inhibitors of Nef-activated human Hck kinase, primary screen, biochemical, Z-Lyte FRET, 384-well, Hck-YEEI; Recombinant Hck-YEEI plus Nef, Z-Lyte FRET kinase assay; AID 463187, 2010; 0.68% of 220,000 active; inhibition, % at 20 µM;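 active = Hck-Nef kinase inhibition above about 50%, limit read from the data; inactive = inhibition below that limit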;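 note: 0% = DMSO with Hck plus Nef and 100% = Hck alone without Nef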
14-3-3 Bad PPI = inhibitors of 14-3-3 zeta/Bad binding, primary screen, biochemical, TR-FRET, bovine 14-3-3 zeta | inhibition, % at 21.7 µM | 0.71% of 220,000 active | 14-3-3 protein zeta/delta (Bos taurus), P63103 | AID 781, 2007 | TR-FRET 14-3-3zeta/Dy647-pBad peptide displacement, 1 h;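 active = inhibition above about 70%, limit read from the data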;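 note: 0% = full 14-3-3 plus peptide FRET controls and 100% = background without 14-3-3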
Target sequence (P63103 whole entry, looked up): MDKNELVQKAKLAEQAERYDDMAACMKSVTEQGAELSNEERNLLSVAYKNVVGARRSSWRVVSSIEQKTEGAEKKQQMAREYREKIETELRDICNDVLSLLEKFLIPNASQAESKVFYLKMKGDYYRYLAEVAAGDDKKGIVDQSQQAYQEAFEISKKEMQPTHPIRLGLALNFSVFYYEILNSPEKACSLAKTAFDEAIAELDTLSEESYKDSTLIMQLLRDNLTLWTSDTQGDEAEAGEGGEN
eIF4E-4G inh = eIF4E–eIF4G protein interaction inhibitors, primary screen, biochemical, uHTS, TR-FRET, eIF4GI fragment. inhibition, % at 21.7 µM. TR-FRET eIF4E-eIF4GI(517-606) binding, 2 h. 0.37% of 220,000 active. Eukaryotic translation initiation factor 4E (Mus musculus) + Eukaryotic translation …. AID 782, 2007;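 note: 0% = full FRET control wells and 100% = background wells lacking eIF4GI fragment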
Active calls of the source: *; / = not tested or not shown; [ ] = remark or other dose.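 Rule for the calls, unless noted: active = inhibition above about 30% (limit read from the data); inactive = the rest.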

SMILES	Diaph act CS	NCF1 inh	Hck-Nef inh	14-3-3 Bad PPI	eIF4E-4G inh
Cc1ccsc1/C=N/n1c(-c2cccnc2)n[nH]c1=S	0.8	-9.0	-1.1	-0.8	34.6*
COC(=O)C1=NN(c2ccc(OC)cc2)C2C(=O)N(c3ccccc3OC)C(=O)C12 (configuration not stated)	/	-10.3	4.1	1.5	39.5*
COc1ccccc1NC(=O)c1ccc(S(=O)(=O)N(C)C)cc1	0.9	8.4	2.6	11.3	38.0*[fluorescence artefact?]
NCCc1c(-c2ccccc2)n(-c2ccccc2)c2ccccc12	1.2	-18.9	6.8	-3.5	10.0
COc1ccc(O)c(N)c1	0.4	42.9*	26.3	6.0	7.1
COCC(=O)N(C)c1nnc(-c2ccc([N+](=O)[O-])cc2)s1	1	35.0*	-0.5	0.8	8.0
O=C(Nc1ccc(C2=NCCN2)cc1)c1ccc(C(=O)Nc2ccc(C3=NCCN3)cc2)c([N+](=O)[O-])c1	/	16.2	-49.3	78.8*	2.8
Cc1cc(Cl)ccc1OCCCC(=O)Nc1cccnc1	0.8	-3.1	-1.0	74.7*	7.4
CC(C)N(Cc1nc(-c2ccccc2)no1)C(=O)Cc1ccccc1	0.8	-7.8	-0.3	-3.2	-0.7
CCCC1C2C(=O)N(c3ccc(OC)cc3)C(=O)C2ON1c1ccccc1 (configuration not stated)	0.9	3.2	-2.2	89.8*	-24.1
CCN(CC)CCCN1C(=O)C(=O)/C(=C(/O)c2cc(C)ccc2C)C1c1cccnc1 (configuration not stated)	0.8	-2.5	-0.1	-13.2	-5.3
Cc1nc(-c2cccc(S(=O)(=O)N3CCCC(C)C3)c2)cs1 (configuration not stated)	1	-15.0	-0.4	80.4*	12.5
Cc1ccccc1NC(=O)CSc1ccncc1	/	-14.4	-8.8	-1.1	1.3
O=C(Nc1nc(=S)ss1)c1ccc(Cl)cc1Cl	0.8	-16.1	3.8	79.8*	10.3
OCCCCNc1cccc2ccccc12	0.7	42.2*	0.1	-13.6	7.7
COc1cccc(N2CCN(CC(=O)C34CC5CC(CC(C5)C3)C4)CC2)c1	0.8	-12.6	7.3	-14.4	-4.8
Cc1ccc(-c2nnn3c2nc(Cl)c2ccccc23)cc1	1.1	-6.6	-8.0	90.6*	-2.6
COc1ccc(OC)c(NC(=O)C2C3CCC(O3)C2C(=O)O)c1 (configuration not stated)	0.9	53.0*	2.8	-3.3	5.0
COc1ccc(CN2CCOCC2)c(C)c1C	1	0.1	-0.3	70.6*	2.0
O=C(COc1cccc(Br)c1)N/N=C1\CCCc2ccccc21	0.9	4.6	-5.3	-12.3	0.0
CCOC(=O)C1CCCCN1Cc1ccc(F)cc1 (configuration not stated)	1	-8.6	-0.4	62.8	1.1
CC1CC(C)CN(CC(=O)Nc2ccc3c(c2)OCCO3)C1 (configuration not stated)	0.9	31.8*	0.0	61.3	1.6
Cc1ccc(-n2nc(C)c(=O)c(-c3ccccc3)c2NC(=O)C(C)C)cc1	/	-13.4	24.8	2.7	-9.0
COC(=O)Cc1c(C)c2ccc(O)c(CN3CCCC(C)C3)c2oc1=O (configuration not stated)	0.9	-8.0	75.3*	/	/
CCCCCC(=O)Nc1ccc(N2CCN(C(=O)c3ccccc3)CC2)cc1	1	-6.6	-6.3	81.6*	3.8
COC(=O)c1sccc1-n1cccc1C(=O)C(=O)N1CCOCC1	1	-7.4	-7.8	-9.1	1.9
O=[N+]([O-])c1cc(Br)c(O)c(/C=N/Nc2nnnn2-c2cccc3ccccc23)c1	0.7	-42.4	11.0	43.4	44.2*[fluorescence artefact?]
COc1ccc(C(=O)NCC(=O)OCC(=O)N2CCc3ccccc32)cc1	0.9	6.9	18.0	-4.3	-0.3
CCOc1ccc(N2C(=O)CC(N(CCc3ccc(S(N)(=O)=O)cc3)C(C)=O)C2=O)cc1 (configuration not stated)	/	0.2	-2.0	5.2	-2.3

Source: PubChem BioAssay (several laboratories)
